≈ marks a conversion by molar mass, not a printed value.
Experiments:
Staphylococcus aureus = test: Antimicrobial activity against Staphylococcus aureus after 24 hrs by tube dilution method; format: functional
Outline: (§1)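 Tube dilution in DMSO (stock 100 mg/ml) with serial dilutions; incubation 37 °C for 48 h for C. albicans (other organisms' times truncated in text). MIC read as lowest concentration inhibiting visible growth. Norfloxacin (bacteria) and fluconazole (fungi) as reference drugs.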

Bacillus subtilis = test: Antimicrobial activity against Bacillus subtilis after 24 hrs by tube dilution method; format: functional; outline: as §1
Escherichia coli = test: Antimicrobial activity against Escherichia coli after 24 hrs by tube dilution method; format: functional; outline: as §1
Aspergillus niger = test: Antimicrobial activity against Aspergillus niger after 7 days by tube dilution method; format: functional; settings: 168 h; outline: as §1
Candida albicans = test: Antimicrobial activity against Candida albicans after 48 hrs by tube dilution method; format: functional; outline: as §1
[1] = Cytotoxicity against human HEL cells assessed as alteration in cell morphology; format: cell-based
Outline: (§2)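 Uninfected cell cultures tested in parallel with the CPE-reduction antiviral assay; cells grown to confluency, then serial compound dilutions added and incubated at 37 °C (3 days in the parallel antiviral set-up). Read-out is microscopic examination of morphology; value is the minimum cytotoxic concentration, the lowest causing a microscopically detectable alteration of normal cell morphology.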

Human alphaherpesvirus 1 [2] = test: Antiviral activity against HSV1 KOS infected in human HEL cells assessed as reduction in virus-induced cytopathogenicity after 3 days; format: functional, organism-based; settings: Human alphaherpesvirus 1, KOS, 72 h
Human alphaherpesvirus 2 = test: Antiviral activity against HSV2 G infected in human HEL cells assessed as reduction in virus-induced cytopathogenicity after 3 days; format: functional, organism-based; settings: Human alphaherpesvirus 2, strain G, 72 h
[3] = tested on: Vesicular stomatitis virus; test: Antiviral activity against VSV infected in human HEL cells assessed as reduction in virus-induced cytopathogenicity after 3 days; format: functional, organism-based; settings: 72 h
Human alphaherpesvirus 1 [4] = test: Antiviral activity against thymidine kinase-deficient acyclovir-resistant HSV1 KOS infected in human HEL cells assessed as reduction in virus-induced cytopathogenicity after 3 days; format: functional, organism-based; settings: Human alphaherpesvirus 1, KOS, 72 h
[5] = Cytotoxicity against human HeLa cells assessed as alteration in cell morphology; format: cell-based; outline: as §2
[6] = tested on: Vesicular stomatitis virus; test: Antiviral activity against VSV infected in human HeLa cells assessed as reduction in virus-induced cytopathogenicity after 3 days; format: functional, organism-based; settings: 72 h
Coxsackievirus B4 [7] = test: Antiviral activity against Coxsackievirus B4 infected in human HeLa cells assessed as reduction in virus-induced cytopathogenicity after 3 days; format: functional, organism-based; settings: Enterovirus B, 72 h
[8] = tested on: Respiratory syncytial virus; test: Antiviral activity against RSV infected in human HeLa cells assessed as reduction in virus-induced cytopathogenicity after 3 days; format: functional, organism-based; settings: 72 h
[9] = Cytotoxicity against african green monkey Vero cells assessed as alteration in cell morphology; format: cell-based; settings: chlorocebus sabaeus; outline: as §2
Human respirovirus 3 = test: Antiviral activity against Parainfluenza-3 virus infected in african green monkey Vero cells assessed as reduction in virus-induced cytopathogenicity after 3 days; format: functional, organism-based; settings: Human respirovirus 3, Vero, 72 h
[10] = tested on: Mammalian orthoreovirus 1; test: Antiviral activity against Reovirus 1 infected in african green monkey Vero cells assessed as reduction in virus-induced cytopathogenicity after 3 days; format: functional, organism-based; settings: Mammalian orthoreovirus 1, Vero, 72 h
Sindbis virus = test: Antiviral activity against Sindbis virus infected in african green monkey Vero cells assessed as reduction in virus-induced cytopathogenicity after 3 days; format: functional, organism-based; settings: 72 h
Coxsackievirus B4 [11] = test: Antiviral activity against Coxsackievirus B4 infected in african green monkey Vero cells assessed as reduction in virus-induced cytopathogenicity after 3 days; format: functional, organism-based; settings: Enterovirus B, 72 h
Punta Toro virus = test: Antiviral activity against Punta Toro virus infected in african green monkey Vero cells assessed as reduction in virus-induced cytopathogenicity after 3 days; format: functional, organism-based; settings: 72 h

SMILES | MBC (Staphylococcus aureus) [µM] | MIC (Staphylococcus aureus) [µM] | MBC (Bacillus subtilis) [µM] | MIC (Bacillus subtilis) [µM] | MBC (Escherichia coli) [µM] | MIC (Escherichia coli) [µM] | MFC (Aspergillus niger) [µM] | MIC (Aspergillus niger) [µM] | MFC (Candida albicans) [µM] | MIC (Candida albicans) [µM] | MCC [1] [µg/mL] | EC50 (Human alphaherpesvirus 1 [2]) [µg/mL] | EC50 (Human alphaherpesvirus 2) [µg/mL] | EC50 [3] [µg/mL] | EC50 (Human alphaherpesvirus 1 [4]) [µg/mL] | MCC [5] [µg/mL] | EC50 [6] [µg/mL] | EC50 (Coxsackievirus B4 [7]) [µg/mL] | EC50 [8] [µg/mL] | MCC [9] [µg/mL] | other results
O=C(c1ccccc1Br)n1ccnc1-c1ccccc1[N+](=O)[O-] | 268 (≈ 99.7 µg/mL) | 2 (≈ 0.744 µg/mL) | 268 (≈ 99.7 µg/mL) | 2 (≈ 0.744 µg/mL) | 268 (≈ 99.7 µg/mL) | 33 (≈ 12.3 µg/mL) | 67 (≈ 24.9 µg/mL) | 4 (≈ 1.49 µg/mL) | 268 (≈ 99.7 µg/mL) | 33 (≈ 12.3 µg/mL) | > 100 | > 100 | > 100 | > 100 | > 100 | > 100 | > 100 | > 100 | > 100 | > 100 | EC50 (Human respirovirus 3): > 100 µg/mL; EC50 [10]: > 100 µg/mL; EC50 (Sindbis virus): > 100 µg/mL; EC50 (Coxsackievirus B4 [11]): > 100 µg/mL; EC50 (Punta Toro virus): > 100 µg/mL
O=C(c1ccccc1Br)n1ccnc1-c1ccc([N+](=O)[O-])cc1 | 16 (≈ 5.95 µg/mL) | 2 (≈ 0.744 µg/mL) | 33 (≈ 12.3 µg/mL) | 4 (≈ 1.49 µg/mL) | 33 (≈ 12.3 µg/mL) | 4 (≈ 1.49 µg/mL) | 67 (≈ 24.9 µg/mL) | 4 (≈ 1.49 µg/mL) | 134 (≈ 49.9 µg/mL) | 16 (≈ 5.95 µg/mL) | > 100 | > 100 | > 100 | > 100 | > 100 | > 100 | > 100 | > 100 | > 100 | > 100 | EC50 (Human respirovirus 3): > 100 µg/mL; EC50 [10]: > 100 µg/mL; EC50 (Sindbis virus): > 100 µg/mL; EC50 (Coxsackievirus B4 [11]): > 100 µg/mL; EC50 (Punta Toro virus): > 100 µg/mL
O=C(c1ccc([N+](=O)[O-])cc1)n1ccnc1-c1ccc([N+](=O)[O-])cc1 | 295 (≈ 99.8 µg/mL) | 73 (≈ 24.7 µg/mL) | 295 (≈ 99.8 µg/mL) | 36 (≈ 12.2 µg/mL) | 295 (≈ 99.8 µg/mL) | 73 (≈ 24.7 µg/mL) | 147 (≈ 49.7 µg/mL) | 18 (≈ 6.09 µg/mL) | 147 (≈ 49.7 µg/mL) | 18 (≈ 6.09 µg/mL) | > 100 | 59 (≈ 174 µM) | 50 (≈ 148 µM) | > 100 | 45 (≈ 133 µM) | 100 | > 20 | > 20 | > 20 | > 100 | EC50 (Human respirovirus 3): > 100 µg/mL; EC50 [10]: > 100 µg/mL; EC50 (Sindbis virus): > 100 µg/mL; EC50 (Coxsackievirus B4 [11]): > 100 µg/mL; EC50 (Punta Toro virus): > 100 µg/mL
COc1ccc(-c2nccn2C(=O)c2ccc([N+](=O)[O-])cc2)cc1 | 18 (≈ 5.82 µg/mL) | 2 (≈ 0.647 µg/mL) | 18 (≈ 5.82 µg/mL) | 2 (≈ 0.647 µg/mL) | 147 (≈ 47.5 µg/mL) | 18 (≈ 5.82 µg/mL) | 147 (≈ 47.5 µg/mL) | 9 (≈ 2.91 µg/mL) | 147 (≈ 47.5 µg/mL) | 18 (≈ 5.82 µg/mL) | > 100 | > 100 | > 100 | > 100 | > 100 | > 100 | > 100 | > 100 | > 100 | > 100 | EC50 (Human respirovirus 3): > 100 µg/mL; EC50 [10]: > 100 µg/mL; EC50 (Sindbis virus): > 100 µg/mL; EC50 (Coxsackievirus B4 [11]): > 100 µg/mL; EC50 (Punta Toro virus): > 100 µg/mL
O=C(c1ccccc1Br)n1ccnc1-c1ccccc1Cl | 268 (≈ 96.9 µg/mL) | 69 (≈ 25 µg/mL) | 268 (≈ 96.9 µg/mL) | 69 (≈ 25 µg/mL) | 268 (≈ 96.9 µg/mL) | 69 (≈ 25 µg/mL) | 138 (≈ 49.9 µg/mL) | 8 (≈ 2.89 µg/mL) | 138 (≈ 49.9 µg/mL) | 17 (≈ 6.15 µg/mL) | > 100 | > 100 | > 100 | > 100 | > 100 | > 100 | > 100 | > 100 | > 100 | > 100 | EC50 (Human respirovirus 3): > 100 µg/mL; EC50 [10]: > 100 µg/mL; EC50 (Sindbis virus): > 100 µg/mL; EC50 (Coxsackievirus B4 [11]): > 100 µg/mL; EC50 (Punta Toro virus): > 100 µg/mL
O=C(c1ccc([N+](=O)[O-])cc1)n1ccnc1-c1cccc(Cl)c1 | 305 (≈ 100 µg/mL) | 38 (≈ 12.5 µg/mL) | 305 (≈ 100 µg/mL) | 38 (≈ 12.5 µg/mL) | 305 (≈ 100 µg/mL) | 38 (≈ 12.5 µg/mL) | 152 (≈ 49.8 µg/mL) | 19 (≈ 6.23 µg/mL) | 304 (≈ 99.6 µg/mL) | 38 (≈ 12.5 µg/mL) | > 100 | > 100 | > 100 | > 100 | > 100 | > 100 | > 100 | > 100 | > 100 | > 100 | EC50 (Human respirovirus 3): > 100 µg/mL; EC50 [10]: > 100 µg/mL; EC50 (Sindbis virus): > 100 µg/mL; EC50 (Coxsackievirus B4 [11]): > 100 µg/mL; EC50 (Punta Toro virus): > 100 µg/mL
O=C(c1ccccc1Br)n1ccnc1-c1cccc([N+](=O)[O-])c1 | 33 (≈ 12.3 µg/mL) | 4 (≈ 1.49 µg/mL) | 268 (≈ 99.7 µg/mL) | 33 (≈ 12.3 µg/mL) | 16 (≈ 5.95 µg/mL) | 2 (≈ 0.744 µg/mL) | 67 (≈ 24.9 µg/mL) | 16 (≈ 5.95 µg/mL) | 268 (≈ 99.7 µg/mL) | 16 (≈ 5.95 µg/mL) | > 100 | > 100 | > 100 | > 100 | > 100 | > 100 | > 100 | > 100 | > 100 | > 100 | EC50 (Human respirovirus 3): > 100 µg/mL; EC50 [10]: > 100 µg/mL; EC50 (Sindbis virus): > 100 µg/mL; EC50 (Coxsackievirus B4 [11]): > 100 µg/mL; EC50 (Punta Toro virus): > 100 µg/mL
COc1ccc(-c2nccn2C(=O)c2ccccc2Br)cc1 | 134 (≈ 47.9 µg/mL) | 16 (≈ 5.72 µg/mL) | 628 (≈ 224 µg/mL) | 16 (≈ 5.72 µg/mL) | 628 (≈ 224 µg/mL) | 33 (≈ 11.8 µg/mL) | 134 (≈ 47.9 µg/mL) | 16 (≈ 5.72 µg/mL) | 134 (≈ 47.9 µg/mL) | 16 (≈ 5.72 µg/mL) | > 100 | > 100 | > 100 | > 100 | > 100 | > 100 | > 100 | > 100 | > 100 | > 100 | EC50 (Human respirovirus 3): > 100 µg/mL; EC50 [10]: > 100 µg/mL; EC50 (Sindbis virus): > 100 µg/mL; EC50 (Coxsackievirus B4 [11]): > 100 µg/mL; EC50 (Punta Toro virus): > 100 µg/mL
O=C(c1ccccc1Br)n1ccnc1-c1ccc(Cl)cc1 | 17 (≈ 6.15 µg/mL) | 2 (≈ 0.723 µg/mL) | 17 (≈ 6.15 µg/mL) | 2 (≈ 0.723 µg/mL) | 17 (≈ 6.15 µg/mL) | 2 (≈ 0.723 µg/mL) | 69 (≈ 25 µg/mL) | 8 (≈ 2.89 µg/mL) | 138 (≈ 49.9 µg/mL) | 17 (≈ 6.15 µg/mL) | > 100 | > 100 | > 100 | > 100 | > 100 | > 100 | > 100 | > 100 | > 100 | > 100 | EC50 (Human respirovirus 3): > 100 µg/mL; EC50 [10]: > 100 µg/mL; EC50 (Sindbis virus): > 100 µg/mL; EC50 (Coxsackievirus B4 [11]): > 100 µg/mL; EC50 (Punta Toro virus): > 100 µg/mL

From ChEMBL document CHEMBL1158343, “Synthesis, antimicrobial and antiviral evaluation of substituted imidazole derivatives” (Eur J Med Chem, 2009)
